High-throughput results as filed in PubChem.
SR-BI DiI inh: blocks mouse SR-BI lipid uptake from DiI-HDL; Q61009; ldlA[mSR-BI] CHO cells, DiI-HDL uptake fluorescence, 3 h; inhibition, % at 12.5 µM; 320,000 compounds, 0.96% hits;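 active = mean replicate inhibition of at least 70% and a set share of replicates each scoring 70 or more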;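 note: 0% = median of neutral control wells and 100% = median of positive control wells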
ABCB6 inh 2: blocks the human ABCB6 transporter; K562-ABCB6 porphyrin accumulation, flow cytometry, 1 h; stronger effect = lower value; fluorescence ratio to DMSO, % at 10 µM; 360,000 compounds, 0.19% hits;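 active = fluorescence ratio to DMSO below 75%, the collection mean minus 3 SD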;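 note: signal is porphyrin accumulated inside mitochondria; 100% equals median channel fluorescence of DMSO control wells; lower ratio means ABCB6 inhibition with less porphyrin fluorescence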
HIF activator: HIF pathway transcriptional activation; 300,000 compounds, 0.32% hits; AID 1910; U2OS HRE-luciferase reporter, luminescence; normalized: DMSO 0%, desferrioxamine 100%; activation, % at 7.5 µM (by protocol);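 active = mean activation of at least 10% of the iron chelator positive control signal, with at least half of replicates also reaching 10%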
GAA850 FXN act: frataxin GAA850 promoter activation; HEK293 lucGAA850 FXN promoter luciferase reporter, 24 h; percent of 10 µM SAHA response; activation, % at 6 µM; 360,000 compounds, 0.56% hits;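 active = activation above the average of all compounds screened plus 3 SD, cutoff fixed separately per campaign, cut at about 7.5% in these data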;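 note: 0% = DMSO wells and 100% = 10 µM SAHA wells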
AHR activator: human AHR activation. P35869. AHR-responsive luciferase reporter cells, luminescence. activation, % at 5 µM. 320,000 compounds, 2.5% hits. AID 2796; in the data active = activation above about 47%;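 note: 0% = vehicle wells and 100% = reference agonist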
Target sequence (P35869 whole entry, looked up): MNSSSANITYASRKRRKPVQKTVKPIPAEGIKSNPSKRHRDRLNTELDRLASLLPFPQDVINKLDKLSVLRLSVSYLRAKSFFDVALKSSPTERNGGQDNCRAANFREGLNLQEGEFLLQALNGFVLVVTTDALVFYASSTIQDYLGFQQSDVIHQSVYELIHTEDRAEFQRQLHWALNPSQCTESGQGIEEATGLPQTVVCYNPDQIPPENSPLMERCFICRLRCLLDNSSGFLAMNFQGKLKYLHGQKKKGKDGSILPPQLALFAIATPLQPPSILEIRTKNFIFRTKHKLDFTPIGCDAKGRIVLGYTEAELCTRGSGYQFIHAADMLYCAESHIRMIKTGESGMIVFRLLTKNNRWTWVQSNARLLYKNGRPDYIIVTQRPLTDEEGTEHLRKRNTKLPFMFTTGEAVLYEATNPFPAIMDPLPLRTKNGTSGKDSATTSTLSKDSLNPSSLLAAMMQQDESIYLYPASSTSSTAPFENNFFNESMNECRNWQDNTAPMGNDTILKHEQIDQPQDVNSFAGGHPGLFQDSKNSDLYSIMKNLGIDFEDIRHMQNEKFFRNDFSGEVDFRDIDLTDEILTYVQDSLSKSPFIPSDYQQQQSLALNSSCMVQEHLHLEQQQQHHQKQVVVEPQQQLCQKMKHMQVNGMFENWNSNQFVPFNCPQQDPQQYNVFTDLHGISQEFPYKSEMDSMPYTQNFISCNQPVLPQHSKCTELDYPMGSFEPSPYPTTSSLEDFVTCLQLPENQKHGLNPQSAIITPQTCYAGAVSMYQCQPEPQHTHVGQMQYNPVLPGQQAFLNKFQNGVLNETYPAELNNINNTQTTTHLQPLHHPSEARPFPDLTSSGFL
SR-BI DiI-HDL act: activators of SR-BI mediated HDL lipid uptake | AID 504775 | 320,000 compounds, 0.096% hits | CHO ldlA[mSR-BI] cells, DiI-HDL uptake fluorescence, 3 h; 100 = double the neutral-control signal | activation, % at 12.5 µM;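 active = mean replicate activation of at least 60% and every replicate at or above 60%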;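 note: 0% = median plate neutral-control signal and 100% = twice that signal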
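Assay system: CHO ldlA[mSR-BI] cells, LDL receptor-null, SR-BI overexpressing; medium: Ham's F12 with 0.5% BSA, HEPES 25 mM, pH 7.4; also added: DiI-HDL 10 µg/mL; timing: 3 h uptake period with compound, 37 °C; signal: DiI fluorescence, bottom read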
Starred values were filed as active, the others as inactive; · = no result given; + = active, no number. The list is not random: actives were taken first. Their share in the collection is about 3.9%.

SMILES	SR-BI DiI inh	ABCB6 inh 2	HIF activator	GAA850 FXN act	AHR activator	SR-BI DiI-HDL act
Cc1cc(Cl)ccc1OCCCC(=O)N1CCOCC1	40	89	4	-1	1	-40
O=C(NCC(c1cccs1)N1CCOCC1)c1cn(-c2ccccc2)nc1-c1ccc(F)cc1 (centres undefined)	15	93	0	1	3	-15
O=C(O)c1ccccc1NS(=O)(=O)c1ccc2c3c(cccc13)C(=O)N2	-17	101	0	2	4	17
Cc1ccc(-c2nc(N/N=C/c3cccc([N+](=O)[O-])c3)c3ccccc3n2)cc1	74*	91	1	0	14	-74
CN(c1cccc(Cl)c1)S(=O)(=O)c1cccc(C(=O)Nc2nc3ccccc3[nH]2)c1	63	96	+	2	15	-63
CC(=O)N/C(=N/c1nc(C)cc(C)n1)Nc1ccc(NC(C)=O)cc1	10	90	0	0	15	-10
Cc1ccc(NC(=O)C2CCCN(c3cnccn3)C2)c(C)c1 (centres undefined)	-20	95	0	0	47*	·
CN1CCc2nc(SCC(=O)Nc3ccc(F)cc3)c(C#N)cc2C1	·	·	3	·	67*	·
COc1ccc(NC(=O)CSc2nnc3ccc(-c4cccnc4)nn23)c(OC)c1	-23	101	0	-2	5	23
CCN(CC)c1ccc(C=NNc2ccc([N+](=O)[O-])cn2)cc1	84*	345	·	5	·	-84
COc1cc(/C=C2\N=C3CCCCCN3C2=O)ccc1O	-5	99	1	3	2	5
Cc1cc(C)cc(OCC(=O)Nc2ccc(N3CCCC3)cc2)c1	75*	100	0	-1	0	-75
CCc1nnc(NC(=O)c2sc3nc4c(cc3c2N)CCCCCC4)s1	-2	108	-1	3	50*	2
Cc1ccc(C)c(OCC(O)CN2C(C)CCCC2C)c1 (centres undefined)	-11	161	1	-2	7	11
O=C(Nc1c2c(nn1-c1ccc(Cl)cc1)CS(=O)(=O)C2)C1CC1	0	94	0	1	7	0
CC(=O)Nc1ccc(O)c(-c2nc3ccccc3s2)c1	28	100	3	4	72*	-28
COc1ccc2[nH]c(=O)c(-c3noc(-c4ccccc4)n3)cc2c1	10	102	1	4	25	-10
O=C(CN1C(=O)c2cccc3cccc1c23)NCc1cccnc1	-17	93	0	0	17	17
CCOc1ccc(/C=C/C(=O)OCC(=O)NCCc2ccc(OCC)c(OCC)c2)cc1OC	73*	97	1	2	-1	-73
O=[N+]([O-])c1ccc(Nc2cccc3c2[nH]c2c(-c4ccccc4)nccc23)c([N+](=O)[O-])c1	79*	95	·	-3	·	-79
C/C(=N\Nc1nc2ccccc2[nH]1)c1ccc2c(c1)OCCO2	28	94	1	-1	56*	-28
COc1ccc(C(=O)CCN2CCC(C)CC2)cc1	-24	97	-1	2	3	24
CC(=O)Nc1cc(-c2ccc(CO)cc2)cn2c(-c3ccc(F)cc3)cnc12	·	107	·	3	·	·
CCOC(=O)C(CC)Sc1ncnc2nc[nH]c12 (centres undefined)	-15	99	0	0	1	15
CCCNC(=O)c1sc2c(c1C(=O)Nc1ccccn1)CCCC2	37	97	-1	0	13	-37
SMILES	SR-BI DiI inh	ABCB6 inh 2	HIF activator	GAA850 FXN act	AHR activator	SR-BI DiI-HDL act
Cc1ccc(C(=O)N/N=C\C=C\c2ccccc2[N+](=O)[O-])cn1	32	133	0	0	59*	-32
Cc1ccc(/C=N\NC(=O)c2cncc(Br)c2)o1	1	96	0	0	64*	-1
O=C(O)c1ccc(C=C(c2nc3ccccc3s2)c2nc3ccccc3s2)cc1	-16	107	0	-2	10	16
CC(=O)c1ccc(NC(=O)Nc2cccnc2)cc1	-6	100	·	3	·	6
COc1ccccc1/C=N/NC(=O)c1ccc(-c2ccccc2)cc1	79*	102	0	-1	18	-79
c1csc(-c2nn3c(C4CCCCC4)nnc3s2)c1	0	91	·	3	·	0
CC(=O)c1sc(Nc2ccccn2)nc1C	-1	96	1	2	61*	1
Cc1cc(N2C(=O)C3C4CCC(C4)C3C2=O)no1 (centres undefined)	-16	98	0	0	-3	16
CC(=O)c1cccc(NC(=O)C2Cc3c(-c4cccc(C(C)=O)c4)ccnc3O2)c1 (centres undefined)	·	96	·	-3	·	·
Cc1cccc(N/N=C/c2ccccc2O)c1	36	94	1	6	65*	-36
O=C(Nc1ccc(N2CCOCC2)c(Cl)c1)c1cc2ccccc2o1	85*	101	7	0	4	-85
COc1ccc(CC(=O)NNC(=S)NCC2CC2)cc1OC	2	97	30*	1	0	-2
COc1ccc(-c2ccc3c(c2)S(=O)(=O)c2cccc(C(=O)NCCOc4ccccc4)c2C3=O)cc1OC	73*	91	·	0	2	-73
CCOc1cccc(NC(=O)C2CC(=O)N(C)C(=Nc3ccccc3)S2)c1 (centres undefined)	75*	99	0	-4	5	-75
COc1ccc2c(c1OC)C(=O)N(c1cccc(/C=C/C(=O)O)c1)C2	-2	99	-14	0	0	2
CCCCc1ccc(Nc2nc(CCC)cc(=O)[nH]2)cc1	-7	99	-1	1	36	7
O=C1N=C(N2CCOCC2)S/C1=C/c1ccc(-c2ccc(F)cc2)o1	63	101	0	0	82*	-63
Cc1ccc([N+](=O)[O-])cc1NC(=S)NCCc1ccccc1	48	89	0	1	52*	-48
Cc1cccc(NC(=S)NCc2cccs2)c1	17	96	0	1	4	-17
Clc1ccccc1-c1nnc2sc(-c3cccs3)nn12	0	97	0	2	71*	0
COc1ccc(/C=N/NC(=O)c2cc3c(ccc4ccccc43)o2)c(OC)c1	82*	100	1	-4	·	-82
CCCCC(C(=O)OCC)C(N)Cc1ccc(F)cc1 (centres undefined)	-12	92	0	1	-2	12
O=C(CN1C(=O)c2cccc3cccc1c23)Nc1cccnc1	7	93	0	-2	54*	-7
C[C@H](CO)N1C[C@H](C)[C@H](CN(C)S(=O)(=O)c2cn(C)cn2)Oc2ccc(NC(=O)Nc3ccc(C(F)(F)F)cc3)cc2CC1=O	-2	101	·	-1	-1	2
CCC1Oc2ccccc2N(CC(=O)N2CCCC2)C1=O (centres undefined)	·	98	·	-1	·	·
